Screening data: PubChem, NMMLSC
Efflux pump inh: inhibitors of Candida efflux pumps in yeast, primary screen, S. cerevisiae, Nile Red, multiplex. actives 0.44% (n = 330,000). inhibition, % at 10 µM. S. cerevisiae Candida pump triplex;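 active = plate passing quality check with inhibition over a set limit, or well fluorescence over plate mean plus 4 SD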;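 note: Nile Red retained in pooled yeast measured as flow cytometry median fluorescence; higher means more Nile Red kept so more efflux inhibition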
MEKK3 PB1 HTS: modulators of MEKK3-MEK5 PB1 binding, primary screen, biochemical, wildtype MEKK3, multiplex bead flow cytometry, Alexa488-MEK5; Mitogen-activated protein kinase kinase kinase 3 (Homo sapiens), Q99759; bead-based flow cytometry, Alexa488-MEK5 binding to MEKK3; actives lie on both sides; 0 = blocked by unlabeled MEK5, 100 = vehicle; binding response (% of control), % at 10 µM; actives 1.4% (n = 290,000);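 active = binding response more than 3 SD above or below the average of its plate-row segment, actives on both sides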;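 note: Alexa488 bead fluorescence after subtracting the streptavidin-only scavenger bead signal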
Target sequence (Q99759 whole entry, looked up): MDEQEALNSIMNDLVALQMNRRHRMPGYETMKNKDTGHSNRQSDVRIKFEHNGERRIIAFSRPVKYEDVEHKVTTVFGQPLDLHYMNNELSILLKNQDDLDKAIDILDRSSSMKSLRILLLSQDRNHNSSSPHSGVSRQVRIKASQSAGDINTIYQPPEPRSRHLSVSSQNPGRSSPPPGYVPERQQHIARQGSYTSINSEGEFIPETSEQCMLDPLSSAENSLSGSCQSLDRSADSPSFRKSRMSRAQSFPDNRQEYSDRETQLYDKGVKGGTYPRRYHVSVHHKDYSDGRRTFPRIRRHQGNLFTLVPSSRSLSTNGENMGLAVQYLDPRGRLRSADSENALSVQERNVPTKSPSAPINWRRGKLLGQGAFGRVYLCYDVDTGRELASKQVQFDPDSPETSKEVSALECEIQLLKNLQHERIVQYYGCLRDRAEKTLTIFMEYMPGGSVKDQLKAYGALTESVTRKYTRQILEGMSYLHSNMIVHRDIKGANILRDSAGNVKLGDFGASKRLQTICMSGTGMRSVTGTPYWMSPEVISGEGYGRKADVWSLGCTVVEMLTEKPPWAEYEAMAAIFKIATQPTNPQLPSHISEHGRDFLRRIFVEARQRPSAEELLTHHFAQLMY
ABCB1 block: ABCB1 efflux pump inhibitors, primary screen, cell-based, multiplex, flow cytometry, ABCG2 counter-screen. ATP-dependent translocase ABCB1 (Homo sapiens), P08183. inhibition, % at 6.6 µM. CCRF-Adr cells, JC-1 efflux. AID 1326, 2008. actives 0.067% (n = 190,000); in the data active = inhibition above about 40%;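 note: higher value means more JC-1 retained so stronger ABCB1 efflux block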
MEKK2mut PB1 HTS: MEK5 binding signal on mutant MEKK2 PB1, primary screen, biochemical, multiplex bead flow cytometry, Alexa488-MEK5 | percent response, % at 10 µM | actives 0.35% (n = 290,000) | Alexa488-MEK5 binding to MEKK2 mutant | AID 1530, 2009; in the data active = percent response above about 24%, passing the limit was not always enough
MEKK2wt PB1 HTS: modulators of MEK5 binding to wildtype MEKK2, primary screen, biochemical, multiplex bead flow cytometry, Alexa488-MEK5; AID 1531, 2009; Alexa488-MEK5 binding to MEKK2 WT; actives lie on both sides; binding response (% of control), % at 10 µM; actives 1.1% (n = 290,000); Mitogen-activated protein kinase kinase kinase 2 (Homo sapiens), Q9Y2U5; in the data active = binding response below about 67% or above about 130%
ABCG2 inh: ABCG2 efflux pump inhibitors, primary screen, multiplex with ABCB1, IgMXP3 cells, flow cytometry; Broad substrate specificity ATP-binding cassette transporter ABCG2 (Homo sapiens), Q9UNQ0; JC-1 efflux; inhibition, % at 6.6 µM; actives 0.1% (n = 190,000);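 active = inhibition above 80%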
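Assay system – ABCG2 IgMXP3 and barcoded ABCB1 CCRF-Adr cell mix · Input – 3 million cells/mL in well · Reagent – JC-1 fluorescent substrate · Compound – single test compound dose, 6.6 µM final · Timing – 10 min exposure at 25 °C with rotation, no wash · Detection – flow cytometry of retained JC-1 fluorescence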
Cmpd fluor yeast: compound fluorescence in yeast efflux pump counter-screen | shares compounds with Efflux pump inh | S. cerevisiae AD/pABC3, flow cytometry | fluorescence ratio to DMSO, % at 10 µM | actives 4% (n = 1,700) | AID 588517;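 active = fluorescence ratio to DMSO above its plate's cutoff, the plate mean ratio plus 5 SD, cut at about 210% in these data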;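 note: unstained yeast with no Nile Red so the signal is compound autofluorescence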
CaMdr1 efflux inh: inhibitors of Candida albicans Mdr1 efflux, confirmation, flow cytometry, singleplex, Cherry Pick1 set; shares compounds with Efflux pump inh; S. cerevisiae AD/CaMDR1, Nile Red efflux; inhibition, % at 10 µM; actives 1% (n = 1,700); AID 588518, 2011; in the data active = inhibition above about 26%;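 note: higher means more Nile Red retained so more efflux inhibition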
CaCdr2 efflux inh: inhibitors of Candida albicans Cdr2 efflux pump, confirmation, S. cerevisiae AD/CaCDR2, flow cytometry, cherry pick 1, singleplex; shares compounds with Efflux pump inh; Nile Red retention; Nile Red retention ratio vs DMSO, % at 10 µM; actives 4% (n = 1,700); in the data active = Nile Red retention ratio vs DMSO above about 190%;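 note: higher ratio means more blocking of Cdr2 efflux of the dye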
CaCdr1 efflux inh: inhibitors of Candida albicans Cdr1 efflux pump, confirmation, S. cerevisiae AD/CaCDR1, flow cytometry, cherry pick 1, singleplex; Nile Red efflux; shares compounds with Efflux pump inh; AID 588522, 2011; actives 1% (n = 1,700); inhibition, % at 10 µM;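 active = inhibition above the screen-wide mean plus twice its standard deviation, cut at about 32% in these data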
Numbers stand for hits; - = inactive; . = not tested or not shown; + = active, no number. In the library only some 2.5% were active in any assay of this set; here they are far more common.

SMILES	Efflux pump inh	MEKK3 PB1 HTS	ABCB1 block	MEKK2mut PB1 HTS	MEKK2wt PB1 HTS	ABCG2 inh	Cmpd fluor yeast	CaMdr1 efflux inh	CaCdr2 efflux inh	CaCdr1 efflux inh
Cc1cc2c([nH]c3ccccc32)c2c1OC(C)(C)C=C2	1.5	-	.	-	-	.	-	-	-	-
Cc1c(CCOC(=O)C23CC4CC(CC(C)(C4)C2)C3)sc[n+]1Cc1ccccc1	1.2	-	-	-	-	-	-	-	+	-
COC(=O)c1c(NC(=O)c2ccco2)sc2c1CCC2	-	-	-	-	-	-	.	.	.	.
O=C(NCc1ccco1)/C(=C/C=C\c1ccccc1)NC(=O)c1ccc(Br)o1	7.6	-	-	-	-	-	-	-	-	-
CSc1nnnn1-c1ccc(C)c(Cl)c1	14	-	-	-	-	-	-	-	-	-
COc1ccc(OC)c(CCNC(=O)CN2C(=O)CCSc3ccccc32)c1	-	-	.	-	-	.	.	.	.	.
CCC(C)(C)n1nnnc1CN1CCC(O)(c2cccc(C(F)(F)F)c2)CC1	-	-	-	-	-	-	.	.	.	.
CCCCNC(=O)c1ccc(Cn2c(=S)[nH]c3c([nH]c4ccc(OC)cc43)c2=O)cc1	8.2	-	-	-	-	-	-	-	-	-
COc1ccc(-c2c[n+](CC(=O)N3c4ccccc4Sc4ccccc43)c3n2CCC3)cc1	-	-	.	-	-	.	.	.	.	.
O=C(CCN1C(=O)/C(=C/c2ccc(F)cc2)SC1=S)NCCCn1ccnc1	2.1	-	.	-	-	.	-	-	-	-
Cc1ccccc1NC(=O)c1ccc(CN2CCc3ccccc3C2)cc1	-	-	-	-	-	-	.	.	.	.
N#Cc1ccccc1NC(=O)COC(=O)/C=C/c1ccc(S(=O)(=O)N2CCOCC2)cc1	-	.	.	.	.	.	.	.	.	.
COc1ccc(-c2cnnc(N/N=C/C(C)=C/c3ccccc3)n2)cc1	-	-	-	-	-	-	.	.	.	.
Cc1ccc(CCC(=O)Nc2ccccc2C(=O)O)o1	-	-	.	-	-	.	.	.	.	.
O=C(NCc1cccc(Cl)c1)NC(=O)c1csc([N+](=O)[O-])c1	0.9	-	.	-	-	.	-	-	-	-
COc1ccc(Cc2noc(CN(C)CC3(N4CCOCC4)CCCCC3)n2)cc1OC	-	-	-	-	-	-	.	.	.	.
COc1ccc(/C=C/C(=O)OCC(=O)Nc2cc(C(N)=O)cc(C(N)=O)c2)cc1	-	-	-	-	-	-	.	.	.	.
CCN(CC)CCN(C(=O)Cn1nnc(-c2ccc(C)o2)n1)C(C(=O)NC1CCCC1)c1ccc(F)cc1 (centres undefined)	.	-	.	-	-	.	.	.	.	.
N#C/C(=C\C=C\c1ccccc1)C(=O)NCc1ccco1	-	-	-	-	-	-	.	.	.	.
C=CCn1c(SCc2cc(=O)n3ccsc3n2)nc2ccccc2c1=O	0.5	-	-	-	-	-	-	-	-	-
